Experimental data taken from ChEMBL document CHEMBL1255250, “Microbicidal properties and cytocidal selectivity of rhesus macaque theta defensins” (Antimicrob Agents Chemother, 2008).
Active and inactive are the calls of the source. The rule behind the calls is not given here.

Legend:
Staphylococcus aureus [1] = experiment: Microbicidal activity against Staphylococcus aureus 502a using 10 mM PIPES buffer in presence of 154 mM NaCl; format: functional, organism-based
Outline: (§1)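 Log-phase S. aureus was exposed to increasing peptide concentrations for 2 h at 37°C. Buffer was 10 mM PIPES, Tris-HCl or sodium phosphate, pH 7.4, with or without 154 mM NaCl. Killing was read by colony counting.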

Hs68 [2] = experiment: Cytotoxicity against human HS68 cells at <=100 ug/ml by MTT assay in presence of 0.4% FBS; format: cell-based
Outline: (§2)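 HS68 fibroblasts were grown in DMEM with 10% FBS and penicillin/streptomycin at 37°C and 5% CO2. Cells were seeded at 5 × 10^3 per well for 18 h. Medium was then switched to antibiotic-free DMEM with 0.4% or 10% FBS, as each line states, and peptide was added at 0–100 μg/ml for 1 h at 37°C. Wells were refed with growth medium and read by MTT in triplicate against no-peptide wells.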

Staphylococcus aureus [3] = experiment: Microbicidal activity against Staphylococcus aureus 502a in presence of 0.8 mM Magnesium ions; format: functional, organism-based
Staphylococcus aureus [4] = experiment: Microbicidal activity against Staphylococcus aureus 502a; format: functional
Outline: (§3)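 Log-phase organisms (1–2 × 10^6 CFU/ml) were exposed to serially diluted peptide (0.05–10.0 μg/ml final) in 10 mM PIPES, pH 7.4, with 5 mM glucose for 2 h at 37°C. Aliquots were serially diluted 1:10 to 1:10^6 in Trypticase soy or Sabouraud broth and grown 24–48 h at 37°C. MMC was the lowest concentration giving 99.9% viability loss in at least two experiments.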

Escherichia coli [5] = experiment: Microbicidal activity against Escherichia coli ML35 in presence of 0.8 mM Magnesium ions; format: functional, organism-based
Outline: (§4)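 Log-phase E. coli ML35 or C. albicans was incubated with increasing peptide concentrations in 10 mM PIPES, pH 7.4. The buffer contained 1.2 mM CaCl2 and 0.8 mM MgCl2, or no added divalent salts. Incubation was 2 h at 37°C, and survivors were counted as colonies.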

Escherichia coli [6] = experiment: Microbicidal activity against Escherichia coli ML35 at 16 ug/ml in presence of 10% heat-inactivated human serum; format: functional, organism-based
Outline: (§5)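 Human serum was heat-inactivated at 55°C for 30 min and clarified by centrifugation. E. coli was then exposed to a dose series of peptide in 10 mM PIPES, pH 7.4, with 10% of this serum. Killing was counted as colonies and expressed relative to incubations without serum.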

Escherichia coli [7] = experiment: Microbicidal activity against Escherichia coli ML35 at <=8 ug/ml in presence of 10% heat-inactivated human serum; format: functional, organism-based; outline: as §5
Candida albicans [8] = experiment: Microbicidal activity against Candida albicans 16820 using PIPES buffer in presence of NaCl; format: functional, organism-based
Outline: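 Log-phase C. albicans was incubated with peptide in 10 mM PIPES, pH 7.4, supplemented with NaCl, for 2 h at 37°C. Survivors were plated on Sabouraud dextrose agar and counted after 18–24 h at 37°C.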

[9] = target: Beta-galactosidase (Escherichia coli) (UniProt Q8VNN2); experiment: Inhibition of Escherichia coli ML35 Beta-galactosidase assessed as inhibition of o-nitrophenyl-beta-d-galactopyranoside hydrolysis at 4 ug/ml
Staphylococcus aureus [10] = experiment: Microbicidal activity against Staphylococcus aureus 502a at 5 ug/ml in presence of <= 80 mM NaCl; format: functional, organism-based
Outline: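 S. aureus in log phase was incubated with 5 μg/ml peptide in 10 mM PIPES, pH 7.4, containing increasing NaCl for 2 h at 37°C. Killing was determined by colony counting and expressed as a percentage of killing in buffer alone.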

[11] = Toxicity in human Erythrocyte assessed as hemolysis at 100 ug/ml in presence of 10% serum; format: cell-based
Outline: (§6)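 Erythrocytes from EDTA-anticoagulated human donor blood were washed in PBS or PiBS containing 4 mM EDTA, then resuspended without EDTA at 2% (vol/vol). Cells were incubated with peptide (0.3–100 μg/ml final) for 1 h at 37°C, with or without 10% autologous serum. Supernatant A405 was expressed relative to 1% Nonidet P-40 lysis.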

Escherichia coli [12] = experiment: Microbicidal activity against Escherichia coli ML35 assessed as induction of cytoplasmic membrane permeabilization at 1 ug/ml; format: functional, organism-based
Outline: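 Log-phase E. coli ML35 (1–2 × 10^6 CFU/ml) was incubated with peptide (0–8 μg/ml final) in 10 mM PIPES, pH 7.4, containing 3 mM ONPG. ONPG hydrolysis was followed at 405 nm for 60 min. The rate was taken as the highest kinetic slope and corrected for peptide inhibition of β-galactosidase measured cell-free.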

Candida albicans [13] = experiment: Microbicidal activity against Candida albicans 16820; format: functional; outline: as §3
[14] = Inhibition of beta-galactosidase in cell-free system assessed as inhibition of o-nitrophenyl-beta-d-galactopyranoside hydrolysis
[15] = Toxicity in human Erythrocyte assessed as hemolysis at 100 ug/ml; format: cell-based; outline: as §6
Staphylococcus aureus [16] = experiment: Microbicidal activity against Staphylococcus aureus 502a using 10 mM sodium phosphate buffer in presence of 154 mM NaCl; format: functional, organism-based; outline: as §1
Escherichia coli [17] = experiment: Microbicidal activity against Escherichia coli ML35 in presence of 1.2 mM Calcium ions; format: functional, organism-based; outline: as §4
Escherichia coli [18] = experiment: Microbicidal activity against Escherichia coli ML35; format: functional; outline: as §3
Hs68 [19] = experiment: Cytotoxicity against human HS68 cells at 100 ug/ml in presence of 10% FBS by MTT assay; format: cell-based; outline: as §2
Candida albicans [20] = experiment: Microbicidal activity against Candida albicans 16820 assessed as log reduction in microbial count at 10 ug/ml using PIPES buffer
Candida albicans [21] = experiment: Microbicidal activity against Candida albicans 16820 in presence of 0.8 mM Magnesium ions; format: functional, organism-based; outline: as §4
Staphylococcus aureus [22] = experiment: Microbicidal activity against Staphylococcus aureus 502a using 10 mM Tris-HCl buffer in presence of 154 mM NaCl; format: functional, organism-based; outline: as §1
Hs68 [23] = experiment: Cytotoxicity against human HS68 cells at 50 ug/ml by MTT assay in presence of 10% FBS; format: cell-based; outline: as §2
Staphylococcus aureus [24] = experiment: Microbicidal activity against Staphylococcus aureus 502a in presence of 1.2 mM Calcium ions; format: functional, organism-based
[25] = Toxicity in human Erythrocyte assessed as concentration required to achieve 3% hemolysis; format: cell-based
[26] = Selectivity index, ratio of MMC for Staphylococcus aureus 502a to hemolytic activity for human erythrocytes

Sequence of Beta-galactosidase (Escherichia coli) (Q8VNN2 whole entry, looked up): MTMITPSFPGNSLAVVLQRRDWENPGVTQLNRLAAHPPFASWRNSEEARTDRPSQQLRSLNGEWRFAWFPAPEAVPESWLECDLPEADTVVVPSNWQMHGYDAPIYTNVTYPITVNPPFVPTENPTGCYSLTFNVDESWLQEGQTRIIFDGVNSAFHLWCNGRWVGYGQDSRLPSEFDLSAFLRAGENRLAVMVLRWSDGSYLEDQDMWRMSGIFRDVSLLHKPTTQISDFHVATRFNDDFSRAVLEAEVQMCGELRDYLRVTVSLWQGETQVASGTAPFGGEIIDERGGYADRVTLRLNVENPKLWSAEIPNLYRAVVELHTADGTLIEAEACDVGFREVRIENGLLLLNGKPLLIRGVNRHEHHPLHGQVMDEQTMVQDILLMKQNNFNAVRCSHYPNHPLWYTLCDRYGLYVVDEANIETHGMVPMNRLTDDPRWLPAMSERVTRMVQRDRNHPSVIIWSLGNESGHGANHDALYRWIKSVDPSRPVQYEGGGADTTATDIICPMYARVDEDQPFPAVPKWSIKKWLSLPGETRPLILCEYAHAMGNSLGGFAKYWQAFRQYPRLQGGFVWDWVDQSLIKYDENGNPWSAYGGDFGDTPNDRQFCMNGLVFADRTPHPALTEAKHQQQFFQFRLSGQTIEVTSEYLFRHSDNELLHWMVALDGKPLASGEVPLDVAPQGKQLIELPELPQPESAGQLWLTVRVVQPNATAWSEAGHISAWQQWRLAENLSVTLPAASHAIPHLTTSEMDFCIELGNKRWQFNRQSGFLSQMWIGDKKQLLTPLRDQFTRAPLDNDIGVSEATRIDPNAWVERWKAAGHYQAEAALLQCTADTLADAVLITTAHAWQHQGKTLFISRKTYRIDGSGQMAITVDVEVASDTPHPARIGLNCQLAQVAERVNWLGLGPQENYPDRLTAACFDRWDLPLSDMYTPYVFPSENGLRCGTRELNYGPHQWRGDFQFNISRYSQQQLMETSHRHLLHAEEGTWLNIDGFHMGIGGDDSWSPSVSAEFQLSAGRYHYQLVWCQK

## CC(C)C[C@H](NC(=O)[C@H](CCCNC(=N)N)NC(=O)CNC(=O)CNC(=O)[C@@H](N)CCCNC(=N)N)C(=O)N[C@H]1CSSC[C@@H](C(=O)N[C@H](C(=O)NCC(=O)N[C@@H](CCCNC(=N)N)C(N)=O)C(C)C)NC(=O)[C@H](C(C)C)NC(=O)[C@@H]2CSSC[C@H](NC(=O)[C@H](Cc3ccc(O)cc3)NC1=O)C(=O)N[C@@H](CCCNC(=N)N)C(=O)N[C@@H](CCCNC(=N)N)C(=O)N[C@@H](CCCNC(=N)N)C(=O)N[C@@H](Cc1ccccc1)C(=O)N2
Staphylococcus aureus [1]
  Activity: Active
Hs68 [2]
  Activity: Toxic
Staphylococcus aureus [3]
  Activity: Active
Staphylococcus aureus [4]
  MMC: 0.4 µg/mL
Escherichia coli [5]
  Activity: Active
Escherichia coli [6]
  Activity: Active
Escherichia coli [7]
  Activity: inactive
Candida albicans [8]
  Activity: Active
[9]
  inhibition: 36%
Staphylococcus aureus [10]
  Activity: Active
[11]
  Activity: Toxic
Escherichia coli [12]
  Activity: Active
Candida albicans [13]
  MMC: 0.8 µg/mL
[14]
  inhibition: Dose-dependent effect
[15]
  Activity: Toxic
Staphylococcus aureus [16]
  Activity: Active
Escherichia coli [17]
  Activity: Active
Escherichia coli [18]
  MMC: 1 µg/mL
Hs68 [19]
  Activity: Toxic
Candida albicans [20]
  FC: >3
Candida albicans [21]
  Activity: inactive
Staphylococcus aureus [22]
  Activity: Active
Hs68 [23]
  Activity: Toxic
Staphylococcus aureus [24]
  Activity: Active
[25]
  Activity: 0.8 µg/mL
[26]
  Selectivity Index: 2
